PAFAH1B2 FP inh = inhibitors of human PAFAH1B2; P68402; inhibition, % at 3.39 µM; 1.2% of 340,000 active; recombinant PAFAH1B2, FP-rhodamine activity probe, fluorescence polarization;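 active means inhibition above the mean of all tested compounds plus 3 SD, cut at about 24% in these data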;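 further: 0% = enzyme with DMSO and 100% = wells lacking PAFAH1B2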
Target sequence (P68402 whole entry, looked up): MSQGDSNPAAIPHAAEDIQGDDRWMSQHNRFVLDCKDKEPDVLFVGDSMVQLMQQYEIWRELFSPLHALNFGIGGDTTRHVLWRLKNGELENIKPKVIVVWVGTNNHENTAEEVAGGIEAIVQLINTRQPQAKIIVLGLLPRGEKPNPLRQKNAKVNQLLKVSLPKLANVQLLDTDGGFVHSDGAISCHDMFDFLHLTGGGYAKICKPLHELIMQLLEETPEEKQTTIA
PAFAH1B3 FP inh = inhibitors of human PAFAH1B3; recombinant PAFAH1B3, FP-rhodamine probe, fluorescence polarization; inhibition, % at 3.39 µM; 0.28% of 340,000 active;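 active means inhibition above the screen-wide average of all tested compounds plus 3 SD, cut at about 25% in these data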;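 further: 0% = enzyme with DMSO only and 100% = wells lacking PAFAH1B3 protein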
Target sequence (Q15102 whole entry, looked up): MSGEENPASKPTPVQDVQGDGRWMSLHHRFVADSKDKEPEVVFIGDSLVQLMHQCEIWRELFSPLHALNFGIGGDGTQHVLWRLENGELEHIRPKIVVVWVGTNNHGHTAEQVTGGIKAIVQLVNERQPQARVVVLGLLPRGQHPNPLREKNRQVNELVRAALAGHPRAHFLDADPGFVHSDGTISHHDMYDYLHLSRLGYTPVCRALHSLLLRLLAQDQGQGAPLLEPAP
ARFGAP1 inh = rat ARFGAP1 inhibition. Q62848. inhibition, % at 16.5 µM. Arfgap1-stimulated ARF1 GTP hydrolysis, GDP FP detection. AID 651572. 0.26% of 360,000 active;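 active means inhibition above a per-plate limit, mean inhibition of low control wells plus 3 SD, cut at about 25% in these data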;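 further: 0% = DMSO wells with enzyme and 100% = wells lacking Arfgap1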
Target sequence (Q62848 1-136 limits assumed): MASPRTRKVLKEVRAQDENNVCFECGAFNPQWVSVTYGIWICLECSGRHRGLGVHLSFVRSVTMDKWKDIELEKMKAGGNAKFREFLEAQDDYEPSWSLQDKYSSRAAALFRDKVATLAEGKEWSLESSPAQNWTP
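Material: truncated rat Arfgap1 GAP domain; Incubation: compound-enzyme preincubation 20 min, reaction 120 min, detection 60 min, 25 °C; Read-out: percent inhibition of Arfgap1-stimulated GTP hydrolysis; Technique: FP, GDP Alexa 633 tracer displaced from anti-GDP antibody, 620/688 nm; Controls: No-Arfgap1 wells (100%) versus DMSO full-reaction wells (0%); Replication: single well per compound.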
PAFAH2 FP inh = inhibitors of human PAFAH2; inhibition, % at 3.39 µM; 0.99% of 340,000 active; Q99487; AID 492956; recombinant PAFAH2, FP-rhodamine activity probe, fluorescence polarization;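 active means inhibition above the mean over all tested compounds plus 3 SD, cut at about 30% in these data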;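 further: inhibitors block probe labeling of enzyme so polarization drops; 0% = enzyme with DMSO and 100% = wells lacking PAFAH2 protein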
pPAFAH inh = pPAFAH (human) enzyme inhibition | AID 463082 | Q13093 | inhibition, % at 3.39 µM | 1.5% of 330,000 active | recombinant pPAFAH, FP-rhodamine probe fluorescence polarization;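 active means inhibition above the mean inhibition across the screen plus 3 SD, cut at about 25% in these data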;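 further: inhibitors block binding of the rhodamine activity-based probe so polarization drops; 0% = enzyme with DMSO and 100% = wells lacking pPAFAH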
ASAP1 GAP inh = ASAP1 ArfGAP inhibition; ASAP1-stimulated ARF1 GTP hydrolysis, GDP FP detection; inhibition, % at 16.5 µM; 0.19% of 360,000 active; in the data active means inhibition above about 25%;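 further: 0% = vehicle with enzyme and substrate and 100% = no enzyme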
PAFAH2 FP conf = PAFAH2 (human) inhibition, confirmed; shares compounds with PAFAH2 FP inh; recombinant PAFAH2, FP-rhodamine activity probe, fluorescence polarization; inhibition, % at 3.39 µM; 65% of 2,300 active; AID 493030;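 active means mean inhibition over three repeats above a set limit taken from the earlier primary screen, cut at about 30% in these data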;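 further: inhibitor blocks binding of rhodamine activity probe so polarization falls; 0% = enzyme with DMSO and 100% = wells lacking PAFAH2 protein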
Starred values were filed as active, the others as inactive. An excerpt weighted towards active compounds, which were near 2.7% of everything screened.

What do the screens show for `CCN1CCN(Cc2c(O)ccc3c2O/C(=C\c2ccc(C)cc2)C3=O)CC1`?
PAFAH1B2 FP inh: -0.6; PAFAH1B3 FP inh: 1.0; ARFGAP1 inh: 10.0; PAFAH2 FP inh: 33.1*; pPAFAH inh: 4.0; ASAP1 GAP inh: -4.6; PAFAH2 FP conf: 25.1

How did Cc1nc(NC(=O)COC(=O)/C=C/c2ccco2)c(Cl)cc1Cl do in these assays?
PAFAH1B2 FP inh: 0.0; PAFAH1B3 FP inh: 2.8; ARFGAP1 inh: -3.1; PAFAH2 FP inh: 35.0*; pPAFAH inh: 13.0; ASAP1 GAP inh: 13.1; PAFAH2 FP conf: 17.7

How did O=[N+]([O-])c1ccc2c(c1)-c1ccccc1C2=NO do in these assays?
PAFAH1B2 FP inh: 6.2; PAFAH1B3 FP inh: 9.8; ARFGAP1 inh: -6.8; PAFAH2 FP inh: 1.9; ASAP1 GAP inh: -4.1

How did Cc1cccnc1N=O do in these assays?
ARFGAP1 inh: 5.4; ASAP1 GAP inh: 15.0

How did COc1ccc(CNC(=O)C2(CC3CC(c4ccccc4)=NO3)CCN(C(=O)Cc3ccc(F)cc3)CC2)cc1 (stereo not drawn) do in these assays?
PAFAH1B2 FP inh: 6.0; PAFAH1B3 FP inh: -12.1; ARFGAP1 inh: -2.2; PAFAH2 FP inh: 4.0; pPAFAH inh: -3.5; ASAP1 GAP inh: -0.6

Results for CC(NC(=O)COC(=O)c1ccc(CO)cc1)C1CC2CCC1C2 (stereo not drawn) ?
PAFAH1B2 FP inh: 1.5; PAFAH1B3 FP inh: 2.0; ARFGAP1 inh: -5.3; PAFAH2 FP inh: 68.0*; pPAFAH inh: 0.9; ASAP1 GAP inh: 3.0; PAFAH2 FP conf: 64.3*

Results for Cc1ccc(C)c(NC(=O)CN(C)C(=O)CSC(C)C(=O)Nc2cc(C)on2)c1 (stereo not drawn) ?
PAFAH1B2 FP inh: 1.6; PAFAH1B3 FP inh: -1.1; ARFGAP1 inh: -0.2; PAFAH2 FP inh: -6.7; pPAFAH inh: -5.1; ASAP1 GAP inh: 13.6

How did CC1CCc2sc(C(=O)OCC(=O)NCc3ccccc3)cc2C1 (stereo not drawn) do in these assays?
PAFAH1B2 FP inh: 2.6; PAFAH1B3 FP inh: 8.1; ARFGAP1 inh: -3.1; PAFAH2 FP inh: 37.6*; pPAFAH inh: 9.2; ASAP1 GAP inh: 1.2; PAFAH2 FP conf: 39.6*

What do the screens show for `Cc1nc(C)c(C(=O)OCC(=O)Nc2ccccc2SCC#N)s1`?
PAFAH1B2 FP inh: 0.6; PAFAH1B3 FP inh: -6.5; ARFGAP1 inh: -9.9; PAFAH2 FP inh: 43.2*; pPAFAH inh: 5.9; ASAP1 GAP inh: -9.4; PAFAH2 FP conf: 32.8*

What do the screens show for `CCN(CC(=O)Nc1cccc(OC)c1)CC(=O)Nc1ccc(C)cc1Cl`?
PAFAH1B2 FP inh: 1.7; PAFAH1B3 FP inh: 3.6; ARFGAP1 inh: 2.6; PAFAH2 FP inh: 4.9; pPAFAH inh: 1.6; ASAP1 GAP inh: -2.7

How did Cc1ccccc1NC(=O)COC(=O)c1c[nH]c(=O)[nH]c1=O do in these assays?
PAFAH1B2 FP inh: 3.7; PAFAH1B3 FP inh: 0.4; ARFGAP1 inh: 4.9; PAFAH2 FP inh: -0.8; pPAFAH inh: 0.8; ASAP1 GAP inh: 2.8

What do the screens show for `Cc1ccc(S(=O)(=O)N(C)C)cc1NC(=O)COC(=O)C1CC1`?
PAFAH1B2 FP inh: 0.7; PAFAH1B3 FP inh: -1.2; ARFGAP1 inh: 6.5; PAFAH2 FP inh: 43.0*; pPAFAH inh: 1.2; ASAP1 GAP inh: -2.0; PAFAH2 FP conf: 34.0*

What do the screens show for `O=C1Nc2ccc(F)cc2C12Nc1ccccc1-c1nnc(SCc3ccccc3F)nc1O2` (stereo not drawn)?
PAFAH1B2 FP inh: 8.9; PAFAH1B3 FP inh: 5.7; ARFGAP1 inh: -6.0; PAFAH2 FP inh: 35.1*; pPAFAH inh: 5.2; ASAP1 GAP inh: 4.9; PAFAH2 FP conf: 15.0

Results for Cc1nc(C)c(C(=O)OCC(=O)NCc2ccccc2Cl)s1 ?
PAFAH1B2 FP inh: 2.9; PAFAH1B3 FP inh: 4.7; ARFGAP1 inh: 0.1; PAFAH2 FP inh: 70.0*; pPAFAH inh: 12.1; ASAP1 GAP inh: -4.3; PAFAH2 FP conf: 63.1*

How did CC1CCCN(C(=O)Cn2nnc(-c3ccc(F)cc3)n2)C1 (stereo not drawn) do in these assays?
PAFAH1B2 FP inh: -5.3; PAFAH1B3 FP inh: -8.3; ARFGAP1 inh: 0.2; PAFAH2 FP inh: -4.9; pPAFAH inh: 10.1; ASAP1 GAP inh: 8.2

What do the screens show for `COc1ccc(/C=C/C(=O)OCC(=O)NC2CCCCCC2)cc1`?
ARFGAP1 inh: -5.2; ASAP1 GAP inh: 0.8

What do the screens show for `Cc1[nH]c2ccccc2c1CC(=O)Nc1ccc(Nc2cccnc2)c(-c2ccc(Cl)c(Cl)c2)c1`?
ARFGAP1 inh: 18.3; ASAP1 GAP inh: 10.8

How did CC(C)(CC(=O)OCC(=O)Nc1ccccc1F)CC1=NS(=O)(=O)c2ccccc2N1 do in these assays?
PAFAH1B2 FP inh: -6.8; PAFAH1B3 FP inh: 1.3; ARFGAP1 inh: -13.0; PAFAH2 FP inh: 30.9*; pPAFAH inh: 0.0; ASAP1 GAP inh: 4.8; PAFAH2 FP conf: 27.7

Results for CCN1CCN(Cc2c(O)ccc3c2O/C(=C\C=C\c2ccccc2)C3=O)CC1 ?
PAFAH1B2 FP inh: -0.4; PAFAH1B3 FP inh: -2.8; ARFGAP1 inh: 15.5; PAFAH2 FP inh: 36.0*; pPAFAH inh: 2.0; ASAP1 GAP inh: 7.5; PAFAH2 FP conf: 31.8*

What do the screens show for `Nc1ccc(C(=O)OCc2nc3ccccc3s2)cc1`?
PAFAH1B2 FP inh: -0.6; PAFAH1B3 FP inh: 5.9; ARFGAP1 inh: 4.3; PAFAH2 FP inh: 60.4*; pPAFAH inh: 0.5; ASAP1 GAP inh: 3.3; PAFAH2 FP conf: 48.1*

What do the screens show for `CC(NC(=O)c1c(N)[nH]c(C(=O)c2ccc(Cl)cc2)c1-c1ccc(Br)cc1)c1cccc2ccccc12` (stereo not drawn)?
ARFGAP1 inh: -2.5; ASAP1 GAP inh: -6.6

Results for CN(/N=C/c1cc([N+](=O)[O-])ccc1O)c1ccccc1 ?
PAFAH1B2 FP inh: -0.2; PAFAH1B3 FP inh: 8.3; ARFGAP1 inh: -1.6; PAFAH2 FP inh: 35.1*; pPAFAH inh: 6.9; ASAP1 GAP inh: 8.4; PAFAH2 FP conf: 31.0*

What do the screens show for `O=C(COC(=O)/C=C/c1ccccc1Cl)NC1CCCCCC1`?
PAFAH1B2 FP inh: -0.9; PAFAH1B3 FP inh: 6.3; ARFGAP1 inh: 3.5; PAFAH2 FP inh: 71.7*; pPAFAH inh: 20.7; ASAP1 GAP inh: 11.7; PAFAH2 FP conf: 74.5*

How did O=C(COC(=O)/C=C/c1ccc(OC(F)F)cc1)NC1CCCCCCC1 do in these assays?
PAFAH1B2 FP inh: 1.6; PAFAH1B3 FP inh: 2.9; ARFGAP1 inh: 10.3; PAFAH2 FP inh: 66.1*; pPAFAH inh: -0.1; ASAP1 GAP inh: -3.3; PAFAH2 FP conf: 71.4*

Results for CCOC(=O)c1c(-c2ccccc2)oc2ccc(OCC(=O)NNC(=O)CCC(=O)O)cc12 ?
PAFAH1B2 FP inh: 2.8; PAFAH1B3 FP inh: 3.8; ARFGAP1 inh: 4.2; PAFAH2 FP inh: -3.0; ASAP1 GAP inh: -15.8

Screening data deposited in PubChem by The Scripps Research Institute Molecular Screening Center.
